Assay: ITC: binding
How it was run: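 25 × 10 μl injections of 50 μM full-length BclXL into a cell of 2 mM TOCL/DHPC bicelles (1:4 molar ratio, stirred 2 h at 37 °C in buffer). 25 °C; 50 mM buffer (acetate pH 4 to CAPS pH 10) with 100 mM NaCl, 1 mM EDTA and 5 mM β-mercaptoethanol. Buffer-titration heats subtracted. Kd and ΔH from a one-site fit; TΔS = ΔH − ΔG. ≥3 repeats.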

Substance: full-length BclXL: Full-length human BclXL (residues 1-233), N-terminal His-tag, expressed in Escherichia coli
- TΔS (pH 4, acetate, 25 °C, TΔS=ΔH-ΔG, ± SD, n at least 3): -53.73 ± 4.1 kcal/mol
- ΔH (pH 4, acetate, 25 °C, ± SD, n at least 3): -63.00 ± 4.2 kcal/mol
- ΔG (pH 4, acetate, 25 °C, ΔG=RTlnKd, ± SD, n at least 3): -9.26 ± 0.1 kcal/mol
- binding to TOCL/DHPC bicelles, in words (pH 4-10): only under acidic conditions

— PMC3483416 (Archives of biochemistry and biophysics, 2012)
